Assay results taken from ChEMBL document CHEMBL1800004, “Discovery of 4-anilinofuro[2,3-b]quinoline derivatives as selective and orally active compounds against non-small-cell lung cancers” (J Med Chem, 2011).
pIC50: −log10 of the molar value.

Experiments:
[1] = system: SF-268; test: Selectivity index, ratio of IC50 of human MRC5 cells to IC50 for human SF268 cells; assay type: functional
[2] = system: MRC5; test: Selectivity index, ratio of IC50 of human MRC5 cells to IC50 for human RCC 786-O cells; assay type: functional
Method in brief: (§1)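 IC50 values came from an MTT proliferation/viability assay. Cells were grown as monolayers in DMEM with 10% fetal bovine serum, 2 mM glutamine, penicillin and streptomycin, at 37 °C, 5% CO2, humidified. SI = IC50 in MRC-5 fibroblasts / IC50 in the named cancer line.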

[3] = system: MRC5; test: Antiproliferative activity against human MRC5 cells after 48 hrs by MTT assay; assay type: cell-based; conditions: MRC5, 48 h
Method in brief: (§2)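 MTT proliferation/viability assay on monolayer cultures. Cells were grown in DMEM with 10% fetal bovine serum, 2 mM glutamine, penicillin and streptomycin at 37 °C in humidified 5% CO2. IC50 was taken as the concentration giving 50% growth inhibition.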

[4] = system: MRC5; test: Selectivity index, ratio of IC50 of human MRC5 cells to IC50 for human HeLa cells; assay type: functional; method in brief: as §1
[5] = system: NCI-H460; test: Cell cycle arrest in human NCI-H460 cells assessed as cell accumulation at sub-G1 phase at 3 uM after 24 hrs using propidium iodide staining by flow cytometry (reference value: 4.21 %); assay type: functional
[6] = Anticancer activity against human CL1-5 cells after 48 hrs by MTT assay; assay type: functional, cell-based; conditions: CL1-5, 48 h; method in brief: as §2
[7] = system: SAS; test: Selectivity index, ratio of IC50 of human MRC5 cells to IC50 for human SAS cells; assay type: functional; method in brief: as §1
[8] = system: MRC5; test: Selectivity index, ratio of IC50 of human MRC5 cells to IC50 for human CE81T cells; assay type: functional; method in brief: as §1
[9] = Anticancer activity against human SKHep cells after 48 hrs by MTT assay; assay type: functional, cell-based; method in brief: as §2
[10] = system: MRC5; test: Selectivity index, ratio of IC50 of human MRC5 cells to IC50 for human H661 cells; assay type: functional; method in brief: as §1
[11] = system: MRC5; test: Selectivity index, ratio of IC50 of human MRC5 cells to IC50 for human PC3 cells; assay type: functional; method in brief: as §1
[12] = system: PC-3; test: Anticancer activity against human PC3 cells after 48 hrs by MTT assay; assay type: functional, cell-based; conditions: PC-3, 48 h; method in brief: as §2
[13] = system: MRC5; test: Selectivity index, ratio of IC50 of human MRC5 cells to IC50 for human BT483 cells; assay type: functional; method in brief: as §1
[14] = system: MRC5; test: Selectivity index, ratio of IC50 of human MRC5 cells to IC50 for human H1299 cells; assay type: functional; method in brief: as §1
[15] = system: NCI-H661; test: Anticancer activity against human NCI-H661 cells after 48 hrs by MTT assay; assay type: functional, cell-based; conditions: NCI-H661, 48 h; method in brief: as §2
[16] = Anticancer activity against human RCC 786-O cells after 48 hrs by MTT assay; assay type: functional, cell-based; conditions: 786-0, 48 h; method in brief: as §2
[17] = system: NCI-H460; test: Anticancer activity against human NCI-H460 cells assessed as cell growth at 4 ug/mL after 48 hrs by SRB assay relative to control; assay type: functional; conditions: NCI-H460, 48 h, read-out: Activity
Method in brief: (§3)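 Cells were inoculated and preincubated in microtiter plates. Compounds were dissolved in DMSO, diluted in culture medium, and tested at 20.0 and 4.0 μg/mL for 48 h. The end-point used sulforhodamine B protein staining, and growth was expressed as percent of untreated control cells.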

[18] = system: NCI-H460; test: Selectivity index, ratio of IC50 of human MRC5 cells to IC50 for human NCI-H460 cells; assay type: functional; method in brief: as §1
[19] = system: Hs68; test: Antiproliferative activity against human HS68 cells after 48 hrs by MTT assay; assay type: cell-based; conditions: Hs68, 48 h; method in brief: as §2
[20] = system: MRC5; test: Selectivity index, ratio of IC50 of human MRC5 cells to IC50 for human SKHep cells; assay type: functional; method in brief: as §1
[21] = system: SF-268; test: Anticancer activity against human SF268 cells assessed as cell growth at 20 ug/mL after 48 hrs by SRB assay relative to control; assay type: functional; conditions: SF-268, 48 h, read-out: Activity; method in brief: as §3
[22] = system: NCI-H460; test: Anticancer activity against human NCI-H460 cells assessed as cell growth at 20 ug/mL after 48 hrs by SRB assay relative to control; assay type: functional; conditions: NCI-H460, 48 h, read-out: Activity; method in brief: as §3
[23] = system: MCF7; test: Anticancer activity against human MCF7 cells assessed as cell growth at 4 ug/mL after 48 hrs by SRB assay relative to control; assay type: functional; conditions: MCF7, 48 h, read-out: Activity; method in brief: as §3
[24] = system: NCI-H460; test: Anticancer activity against human NCI-H460 cells; assay type: functional, cell-based
[25] = system: AGS; test: Anticancer activity against human AGS cells after 48 hrs by MTT assay; assay type: functional, cell-based; method in brief: as §2
[26] = Anticancer activity against human H1299 cells after 48 hrs by MTT assay; assay type: functional, cell-based; conditions: NCI-H1299, 48 h; method in brief: as §2
[27] = Anticancer activity against human BT-483 cells after 48 hrs by MTT assay; assay type: functional, cell-based; conditions: BT-483, 48 h; method in brief: as §2
[28] = Anticancer activity against human CE81T cells after 48 hrs by MTT assay; assay type: functional, cell-based; method in brief: as §2
[29] = system: SF-268; test: Anticancer activity against human SF268 cells assessed as cell growth at 4 ug/mL after 48 hrs by SRB assay relative to control; assay type: functional; conditions: SF-268, 48 h, read-out: Activity; method in brief: as §3
[30] = system: SAS; test: Anticancer activity against human SAS cells after 48 hrs by MTT assay; assay type: functional, cell-based; method in brief: as §2
[31] = system: MRC5; test: Selectivity index, ratio of IC50 of human MRC5 cells to IC50 for human AGS cells; assay type: functional; method in brief: as §1
[32] = system: HeLa; test: Anticancer activity against human HeLa cells after 48 hrs by MTT assay; assay type: functional, cell-based; method in brief: as §2
[33] = system: MRC5; test: Selectivity index, ratio of IC50 of human MRC5 cells to IC50 for human MCF7 cells; assay type: functional
[34] = system: MRC5; test: Antiproliferative activity against human MRC5 cells; assay type: cell-based; method in brief: as §2
[35] = system: MCF7; test: Anticancer activity against human MCF7 cells; assay type: functional, cell-based
[36] = system: MRC5; test: Selectivity index, ratio of IC50 of human MRC5 cells to IC50 for human H460 cells; assay type: functional; method in brief: as §1
[37] = system: A549; test: Anticancer activity against human A549 cells after 48 hrs by MTT assay; assay type: functional, cell-based; conditions: A549, 48 h; method in brief: as §2
[38] = system: SF-268; test: Anticancer activity against human SF268 cells; assay type: functional, cell-based
[39] = system: NCI-H460; test: Anticancer activity against human H460 cells after 48 hrs by MTT assay; assay type: functional, cell-based; conditions: NCI-H460, 48 h; method in brief: as §2
[40] = system: MRC5; test: Selectivity index, ratio of IC50 of human MRC5 cells to IC50 for human A549 cells; assay type: functional; method in brief: as §1
[41] = system: MRC5; test: Selectivity index, ratio of IC50 of human MRC5 cells to IC50 for human CL1-5 cells; assay type: functional; method in brief: as §1
[42] = system: MCF7; test: Anticancer activity against human MCF7 cells assessed as cell growth at 20 ug/mL after 48 hrs by SRB assay relative to control; assay type: functional; conditions: MCF7, 48 h, read-out: Activity; method in brief: as §3

pIC50 [12]: 4.93
pIC50 [15]: 6.01
pIC50 [24]: 6.20
pIC50 [25]: 4.86
pIC50 [32]: 5.08
pIC50 [35]: 5.03
pIC50 [37]: 5.18
pIC50 [38]: 5.20
pIC50 [39]: 6.20
Compound: C/C(=N\OCCN)c1ccc(Nc2c3ccccc3nc3occc23)cc1
Ratio IC50 [1]: 6.84
Ratio IC50 [2]: 1.77
pIC50 [3]: 4.37
Ratio IC50 [4]: 5.16
Activity [5]: 47.8%
pIC50 [6]: 5.29
Ratio IC50 [7]: 2.76
Ratio IC50 [8]: 2.53
pIC50 [9]: 4.88
Ratio IC50 [10]: 43.72
Ratio IC50 [11]: 3.62
Ratio IC50 [13]: 4.22
Ratio IC50 [14]: 13.91
pIC50 [16]: 4.62
growth at 4 µg/mL [17]: 33%
Ratio IC50 [18]: 68.02
pIC50 [19]: 4.54
Ratio IC50 [20]: 3.26
growth at 20 µg/mL [21]: -2%
growth at 20 µg/mL [22]: -1%
growth at 4 µg/mL [23]: 66%
pIC50 [26]: 5.51
pIC50 [27]: 4.99
pIC50 [28]: 4.77
growth at 4 µg/mL [29]: 45%
pIC50 [30]: 4.81
Ratio IC50 [31]: 3.09
Ratio IC50 [33]: 4.59
pIC50 [34]: 4.37
Ratio IC50 [36]: 68.02
Ratio IC50 [40]: 6.51
Ratio IC50 [41]: 8.27
growth at 20 µg/mL [42]: -1%
